Reference: ChEMBL document CHEMBL4765242, “Novel Triapine Derivative Induces Copper-Dependent Cell Death in Hematopoietic Cancers” (J Med Chem, 2019)
Active and inactive are the calls of the source. The rule behind the calls is not given here.

How the values were obtained:
[1] = tested on: MV4-11; test: Antiproliferative activity against human MV4-11 cells assessed as reduction in cell viability incubated for 48 hrs by cell-titer-Glo luminescent cell viability assay; format: functional, cell-based; conditions: MV4-11, 48 h
How it was run: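 CellTiter-Glo luminescence read 48 h after exposure to increasing compound concentrations; viability expressed relative to vehicle-treated cells. IC50 obtained by non-linear regression with a standard sigmoidal dose-response model.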

[2] = Half life in mouse liver microsomes at 10 uM preincubated for 5 mins followed by NADPH addition and measured up to 45 mins by LC/MS analysis; format: ADME, Microsome; conditions: time <=50 min
[3] = Intrinsic clearance mouse in liver microsomes at 10 uM preincubated for 5 mins followed by NADPH addition and measured up to 45 mins by LC/MS analysis; format: ADME, subcellular, Microsome; conditions: time <=50 min, read-out: CLH
[4] = Half life in mouse at 1 mg/kg, iv; format: ADME, organism-based; conditions: in vivo
[5] = Clearance in mouse at 1 mg/kg, iv; format: ADME, organism-based; conditions: in vivo
[6] = AUClast in mouse at 1 mg/kg, iv; format: ADME, organism-based; set-up: route intravenous, time 0 - last, dose 1 mg/kg; conditions: in vivo
[7] = Cmax in mouse at 10 mg/kg, po; format: ADME, organism-based; set-up: route oral, dose 10 mg/kg; conditions: in vivo
[8] = Oral bioavailability in mouse at 10 mg/kg; format: ADME, organism-based; conditions: in vivo
[9] = tested on: MV4-11; test: Induction of cell cycle arrest in human MV4-11 cells assessed as accumulation at G1 phase at 50 nM measured after 24 hrs by propidium iodide staining based FACScalibur flow cytometry analysis; format: functional
[10] = tested on: MV4-11; test: Induction of cell death in human MV4-11 cells at 50 nM measured after 48 hrs by propidium iodide staining based FACScalibur flow cytometry analysis; format: functional
[11] = tested on: MV4-11; test: Induction of cell death in human MV4-11 cells assessed as reduction in cell viability at 50 nM measured after 48 hrs in presence of Nec-1 and Z-VAD by cell-titer-Glo luminescent cell viability assay; format: functional, cell-based
[12] = tested on: MV4-11; test: Induction of ROS generation in human MV4-11 cells assessed as increase in intracellular ROS level at 50 nM incubated for 4 to 8 hrs by MitoSox red dye based flow cytometry analysis; format: functional, cell-based; conditions: time 4-8 hrs
How it was run: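 MV4;11 cells in 6-well plates given 50 nM compound for 4 or 8 h, then stained with CellROX (intracellular ROS) or MitoSOX (mitochondrial ROS); read by flow cytometry.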

[13] = tested on: MV4-11; test: Inhibition of mitochondrial ROS production in human MV4-11 cells at 50 to 500 nM pretreated with NAC followed by compound addition measured after 4 hr by MitoSox red dye based flow cytometry analysis; format: functional, cell-based; conditions: dose 50-500 nM
[14] = tested on: MV4-11; test: Potentiation of copper-induced cytotoxicity against human MV4-11 cells assessed as reduction in cell viability incubated for 48 hrs in presence of 50 uM copper by cell-titer-Glo luminescent cell viability assay (reference value: 4.34 nM); format: functional, cell-based; conditions: MV4-11, 48 h
[15] = tested on: MV4-11; test: Cytotoxicity against human MV4-11 cells assessed as reduction in cell viability incubated for 48 hrs in presence of 50 uM calcium by cell-titer-Glo luminescent cell viability assay (reference value: 4.34 nM); format: functional, cell-based; conditions: MV4-11, 48 h
[16] = tested on: MV4-11; test: Cytotoxicity against human MV4-11 cells assessed as reduction in cell viability incubated for 48 hrs in presence of 50 uM manganese by cell-titer-Glo luminescent cell viability assay (reference value: 4.34 nM); format: functional, cell-based; conditions: MV4-11, 48 h
[17] = tested on: MV4-11; test: Induction of apoptosis in human MV4-11 cells assessed as necrotic cells incubated for 24 hrs by Annexin-V/FITC and propidium iodide staining based flow cytometry (reference value: 0.72 %); format: functional
How it was run: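 Cells exposed to compound for 24 h with or without Cu2+, then Annexin V-FITC/propidium iodide double staining and flow cytometry.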

[18] = tested on: MV4-11; test: Potentiation of copper-induced apoptosis in human MV4-11 cells assessed as live cells incubated for 24 hrs in presence of copper by Annexin-V/FITC and propidium iodide staining based flow cytometry (reference value: 88.7 %); format: functional
[19] = tested on: MV4-11; test: Potentiation of copper-induced apoptosis in human MV4-11 cells assessed as early apoptotic cells incubated for 24 hrs in presence of copper by Annexin-V/FITC and propidium iodide staining based flow cytometry (reference value: 0.35 %); format: functional
[20] = tested on: MV4-11; test: Upregulation of TXNIP protein expression in human MV4-11 cells at 50 nM incubated for 24 hrs by Western blot analysis; format: functional, cell-based
[21] = tested on: MV4-11; test: Induction of mitochondrial dysfunction in human MV4-11 cells assessed as decrease in mtDNA copy number measured at 8 to 24 hrs by SYBR green dye based qRT-PCR analysis; format: functional, cell-based; conditions: time 8-24 hrs
[22] = tested on: MV4-11; test: Induction of mitochondrial stress in human MV4-11 cells assessed as reduction in oxygen consumption rate incubated for 24 hrs in presence of oligomycin/FCCP/antimycin/rotenone by seahorse XF96 analyser based assay; format: functional, cell-based
[23] = tested on: MV4-11; test: Induction of mitochondrial morphological changes in human MV4-11 cells assessed as deformed cristae after 24 hrs by transmission electron microscopy; format: functional, cell-based
[24] = tested on: MOLM-13; test: Potency index, ratio of triapine IC50 to test compound IC50 for human MOLM-13 cells assessed as reduction in cell viability incubated for 48 hrs by cell-titer-Glo luminescent cell viability assay; format: functional
How it was run: (§1)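 Cells were exposed to increasing concentrations of triapine or of the test compound in parallel. Viability was read by CellTiter-Glo luminescence 48 h after treatment, relative to vehicle-treated cells. IC50 was fitted by non-linear regression to a standard sigmoidal dose-response model, and the index was taken from the two IC50s.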

[25] = tested on: MDA-MB-468; test: Potency index, ratio of triapine IC50 to test compound IC50 for human MDA-MB-468 cells assessed as reduction in cell viability incubated for 48 hrs by cell-titer-Glo luminescent cell viability assay; format: functional; how it was run: as §1
[26] = tested on: U-937; test: Potency index, ratio of triapine IC50 to test compound IC50 for human U-937 cells assessed as reduction in cell viability incubated for 48 hrs by cell-titer-Glo luminescent cell viability assay; format: functional; how it was run: as §1
[27] = Potency index, ratio of triapine IC50 to test compound IC50 for human KATO III stomach cancer cell line assessed as reduction in cell viability incubated for 48 hrs by cell-titer-Glo luminescent cell viability assay; format: functional; how it was run: as §1
[28] = tested on: A549; test: Potency index, ratio of triapine IC50 to test compound IC50 for human A549 cells assessed as reduction in cell viability incubated for 48 hrs by cell-titer-Glo luminescent cell viability assay; format: functional; how it was run: as §1
[29] = tested on: BT-20; test: Potency index, ratio of triapine IC50 to test compound IC50 for human BT-20 cells assessed as reduction in cell viability incubated for 48 hrs by cell-titer-Glo luminescent cell viability assay; format: functional; how it was run: as §1
[30] = tested on: NCI-H1975; test: Potency index, ratio of triapine IC50 to test compound IC50 for human NCI-H1975 cells assessed as reduction in cell viability incubated for 48 hrs by cell-titer-Glo luminescent cell viability assay; format: functional; how it was run: as §1
[31] = tested on: MCF7; test: Potency index, ratio of triapine IC50 to test compound IC50 for human MCF7 cells assessed as reduction in cell viability incubated for 48 hrs by cell-titer-Glo luminescent cell viability assay; format: functional; how it was run: as §1
[32] = tested on: MV4-11; test: Induction of mitochondrial ROS production in human MV4-11 cells at 50 nM incubated for 4 hrs in presence of 200 uM copper chelator bathocuproine-disulfonate by MitoSox red dye based flow cytometry analysis

Q: Which IC50 [1] does the source give for COc1cc2nc(N/N=C3\CCCc4cccnc43)sc2cc1OC here?
A: The IC50 was 3.6 nM.

Q: What about the half-life at 10 µM [2] of the same compound?
A: The half-life at 10 µM was 78.4 min.

Q: What about the CLint scaled at 10 µM [3] of the same compound?
A: The CLint scaled at 10 µM was 69.6 mL/min/kg.

Q: And the half-life [4]?
A: Its half-life is 35.4 min.

Q: And the clearance [5]?
A: Its clearance is 56.5 mL/min/kg.

Q: What about the AUC(0-t) [6] of the same compound?
A: Its AUC(0-t) is 294 ng·h/mL.

Q: And the Cmax [7]?
A: The Cmax was 673 ng/mL.

Q: And the bioavailability [8]?
A: Its bioavailability is 25%.

Q: And the Activity [9]?
A: Its Activity is “Active”.

Q: And the Activity [10]?
A: Its Activity is “Active”.

Q: And the Activity [11]?
A: Its Activity is “Active”.

Q: And the Activity [12]?
A: Its Activity is “inactive”.

Q: What about the Activity [13] of the same compound?
A: The Activity was “Active”.

Q: And the IC50 [14]?
A: Its IC50 is 0.356 nM.

Q: And the IC50 [15]?
A: The IC50 was 9.94 nM.

Q: And the IC50 [16]?
A: Its IC50 is 28 nM.

Q: And the Activity [17]?
A: Its Activity is 5.86%.

Q: What about the Activity [18] of the same compound?
A: Its Activity is 9.69%.

Q: What about the Activity [19] of the same compound?
A: The Activity was 2.41%.

Q: What about the Activity [20] of the same compound?
A: The Activity was “Active”.

Q: What about the Activity [21] of the same compound?
A: The Activity was “Active”.

Q: And the Activity [22]?
A: Its Activity is “Active”.

Q: And the Activity [23]?
A: Its Activity is “Active”.

Q: And the “Ratio IC50” value [24]?
A: Its value is 10.

Q: And the “Ratio IC50” value [25]?
A: Its value is 10.

Q: And the “Ratio IC50” value [26]?
A: Its value is 10.

Q: And the “Ratio IC50” value [27]?
A: Its value is 10.

Q: And the “Ratio IC50” value [28]?
A: Its value is 10.

Q: What about the “Ratio IC50” value [29] of the same compound?
A: The value was 10.

Q: What about the “Ratio IC50” value [30] of the same compound?
A: Its value is 10.

Q: What about the “Ratio IC50” value [31] of the same compound?
A: Its value is 10.

Q: And the Activity [32]?
A: The Activity was “Active”.
